# Read-outs that look alike come from different tables or passages of the source.
# Experiments:
# [1] = test system: non-replicating M. tuberculosis H37Rv (pFCA-luxAB); test: microbe, parasite or virus in culture; format: cell-based; settings: Mycobacterium tuberculosis, read-out: MIC μg/mL (LORA)
# [2] = test system: HepG2 human hepatoblastoma cells; test: Cytotoxicity assay; format: cell-based; settings: HepG2, read-out: IC50 μg/mL HepG2 cells
# [3] = test system: M. tuberculosis H37Rv; test: MIC, microplate alamar blue assay; format: cell-based; settings: Mycobacterium tuberculosis
# [4] = biological target: Mtb serine/threonine kinase PknB (Mycobacterium tuberculosis, UniProt P9WI81); test: Ser/Thr protein kinase assay; format: biochemical, M. tuberculosis
# [5] = Cytotoxicity assay; format: cell-based; settings: monkey, Vero monkey kidney cells (ATCC CCL-81)
# Procedure, shortened: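 Vero kidney cells grown in 96-well plates in ATCC-formulated Eagle's Minimum Essential Medium and exposed to test compound. Each plate includes reference drugs of known toxicity as controls. Cytopathic effect is read by MTT assay after incubation, and IC50 is reported.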
# [6] = test system: M. tuberculosis; format: cell-based, Mycobacterium tuberculosis; settings: for time to kill Mtb completely (100%): 2× MIC: capuramycin 24.0 μg/mL; for time to kill Mtb completely (100%) / time to kill 50% of Mtb: UT-01320 3.0 μg/mL; for time to kill 50% of Mtb: 2× MIC: rifampicin 0.4, INH 1.0 (so in the source)
# [7] = test system: menaquinone biosynthesis; format: biochemical
# [8] = test system: M. smegmatis ATCC607; test: MIC, broth dilution; format: cell-based, Mycobacterium smegmatis; settings: M. smegmatis ATCC607, broth dilution method
# [9] = biological target: bacterial RNA polymerases; test: RNA polymerase assays, enzyme not given; format: biochemical; settings: read-out: IC50, bacterial RNA polymerases; abstract
# [10] = test system: E. coli ATCC 25019; test: MIC, broth dilution; format: cell-based; settings: Escherichia coli, ATCC25019
# [11] = biological target: E. coli RNA polymerase (Escherichia coli, UniProt P0A8T7+P0A8V2); test: RNA polymerase assay; format: biochemical
# [12] = biological target: DNA gyrase (Escherichia coli, UniProt P0AES4+P0AES6); test: DNA topoisomerase II - DNA supercoiling assay; format: biochemical
# [13] = test system: E. faecium ATCC 349; test: MIC, broth dilution; format: cell-based; settings: Enterococcus faecium, ATCC349
# [14] = biological target: M. smegmatis RNA polymerase (Mycolicibacterium smegmatis, UniProt A0QS66+P60281); test: RNA polymerase assay; format: biochemical
# [15] = biological target: T1, Mtb serine/threonine kinase PKnA (Mycobacterium tuberculosis, UniProt P9WI83); test: Ser/Thr protein kinase assay; format: biochemical, M. tuberculosis
# T1 sequence (P9WI83 1-431): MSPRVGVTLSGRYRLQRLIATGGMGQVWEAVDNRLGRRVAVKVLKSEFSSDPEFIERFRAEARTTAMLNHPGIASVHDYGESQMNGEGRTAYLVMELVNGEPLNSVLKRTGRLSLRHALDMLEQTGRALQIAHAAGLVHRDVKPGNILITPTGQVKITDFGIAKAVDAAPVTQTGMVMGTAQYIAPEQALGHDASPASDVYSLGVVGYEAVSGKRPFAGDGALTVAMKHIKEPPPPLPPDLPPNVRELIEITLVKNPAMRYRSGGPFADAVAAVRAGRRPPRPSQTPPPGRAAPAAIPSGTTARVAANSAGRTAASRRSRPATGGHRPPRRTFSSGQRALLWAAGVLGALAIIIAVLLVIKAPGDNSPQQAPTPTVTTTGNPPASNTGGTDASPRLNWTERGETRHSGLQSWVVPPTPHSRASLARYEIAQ
# [16] = biological target: T2, MurX (Mycobacterium tuberculosis, UniProt P9WMW7); test: MurX enzyme inhibitory assay; format: biochemical, M. tuberculosis
# T2 sequence (P9WMW7 1-359): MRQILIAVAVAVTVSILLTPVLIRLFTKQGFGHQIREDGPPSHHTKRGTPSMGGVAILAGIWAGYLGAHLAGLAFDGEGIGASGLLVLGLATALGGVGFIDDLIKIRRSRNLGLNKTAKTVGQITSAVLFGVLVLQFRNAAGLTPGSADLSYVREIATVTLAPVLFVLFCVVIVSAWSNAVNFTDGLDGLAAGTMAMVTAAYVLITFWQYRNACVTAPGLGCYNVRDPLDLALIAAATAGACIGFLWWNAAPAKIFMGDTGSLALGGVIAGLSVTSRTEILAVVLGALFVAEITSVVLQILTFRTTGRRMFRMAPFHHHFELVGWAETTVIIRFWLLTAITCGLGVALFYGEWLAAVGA
# [17] = test system: P. aeruginosa ATCC 27853; test: MIC, broth dilution; format: cell-based; settings: Pseudomonas aeruginosa, ATCC27853
# [18] = biological target: S. aureus RNA polymerase (Staphylococcus aureus, UniProt P47768+Q2G0N5); test: RNA polymerase assay; format: biochemical
# [19] = test system: electron transport systems; test: Inhibition of electron transport systems; format: cell-based
# [20] = test system: Mtb; test: Micro dilution broth checkerboard; format: cell-based, Mycobacterium tuberculosis
# Sequence of E. coli RNA polymerase (P0A8V2 whole entry): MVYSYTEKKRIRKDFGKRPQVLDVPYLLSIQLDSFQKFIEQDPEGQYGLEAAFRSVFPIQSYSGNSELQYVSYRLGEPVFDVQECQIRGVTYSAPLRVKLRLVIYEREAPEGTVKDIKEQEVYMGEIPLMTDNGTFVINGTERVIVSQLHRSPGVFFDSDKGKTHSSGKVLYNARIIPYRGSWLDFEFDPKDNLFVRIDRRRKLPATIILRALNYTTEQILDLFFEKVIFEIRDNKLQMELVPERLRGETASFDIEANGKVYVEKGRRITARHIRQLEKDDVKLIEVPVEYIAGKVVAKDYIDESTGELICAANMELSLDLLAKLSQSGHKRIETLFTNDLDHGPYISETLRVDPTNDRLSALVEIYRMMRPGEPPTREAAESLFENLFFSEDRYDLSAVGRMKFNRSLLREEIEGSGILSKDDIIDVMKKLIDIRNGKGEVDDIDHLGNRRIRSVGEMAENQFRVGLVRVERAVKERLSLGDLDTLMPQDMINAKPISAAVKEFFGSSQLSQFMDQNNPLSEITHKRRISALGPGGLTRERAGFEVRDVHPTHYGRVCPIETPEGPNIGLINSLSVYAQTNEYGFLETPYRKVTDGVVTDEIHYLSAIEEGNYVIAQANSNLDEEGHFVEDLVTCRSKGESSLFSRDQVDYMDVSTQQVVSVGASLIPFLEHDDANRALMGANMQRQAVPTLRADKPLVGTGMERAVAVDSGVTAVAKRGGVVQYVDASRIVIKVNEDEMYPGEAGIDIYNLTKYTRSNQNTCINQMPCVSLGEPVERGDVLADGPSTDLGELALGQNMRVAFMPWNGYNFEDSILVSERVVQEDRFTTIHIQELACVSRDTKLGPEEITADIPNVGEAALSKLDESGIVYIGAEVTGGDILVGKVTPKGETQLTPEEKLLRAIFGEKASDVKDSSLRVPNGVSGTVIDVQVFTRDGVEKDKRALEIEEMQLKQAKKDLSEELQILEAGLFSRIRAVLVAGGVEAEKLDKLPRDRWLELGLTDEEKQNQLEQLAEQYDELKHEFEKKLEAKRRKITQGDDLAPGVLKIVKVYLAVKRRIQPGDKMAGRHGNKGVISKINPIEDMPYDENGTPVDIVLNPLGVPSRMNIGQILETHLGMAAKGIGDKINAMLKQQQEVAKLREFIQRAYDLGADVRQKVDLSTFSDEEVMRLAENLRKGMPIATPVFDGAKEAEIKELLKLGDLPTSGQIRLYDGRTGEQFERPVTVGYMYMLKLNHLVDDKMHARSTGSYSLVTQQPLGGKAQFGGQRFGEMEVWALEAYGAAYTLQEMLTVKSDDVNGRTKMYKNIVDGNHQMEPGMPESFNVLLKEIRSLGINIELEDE
# Sequence of E. coli RNA polymerase (P0A8T7 whole entry): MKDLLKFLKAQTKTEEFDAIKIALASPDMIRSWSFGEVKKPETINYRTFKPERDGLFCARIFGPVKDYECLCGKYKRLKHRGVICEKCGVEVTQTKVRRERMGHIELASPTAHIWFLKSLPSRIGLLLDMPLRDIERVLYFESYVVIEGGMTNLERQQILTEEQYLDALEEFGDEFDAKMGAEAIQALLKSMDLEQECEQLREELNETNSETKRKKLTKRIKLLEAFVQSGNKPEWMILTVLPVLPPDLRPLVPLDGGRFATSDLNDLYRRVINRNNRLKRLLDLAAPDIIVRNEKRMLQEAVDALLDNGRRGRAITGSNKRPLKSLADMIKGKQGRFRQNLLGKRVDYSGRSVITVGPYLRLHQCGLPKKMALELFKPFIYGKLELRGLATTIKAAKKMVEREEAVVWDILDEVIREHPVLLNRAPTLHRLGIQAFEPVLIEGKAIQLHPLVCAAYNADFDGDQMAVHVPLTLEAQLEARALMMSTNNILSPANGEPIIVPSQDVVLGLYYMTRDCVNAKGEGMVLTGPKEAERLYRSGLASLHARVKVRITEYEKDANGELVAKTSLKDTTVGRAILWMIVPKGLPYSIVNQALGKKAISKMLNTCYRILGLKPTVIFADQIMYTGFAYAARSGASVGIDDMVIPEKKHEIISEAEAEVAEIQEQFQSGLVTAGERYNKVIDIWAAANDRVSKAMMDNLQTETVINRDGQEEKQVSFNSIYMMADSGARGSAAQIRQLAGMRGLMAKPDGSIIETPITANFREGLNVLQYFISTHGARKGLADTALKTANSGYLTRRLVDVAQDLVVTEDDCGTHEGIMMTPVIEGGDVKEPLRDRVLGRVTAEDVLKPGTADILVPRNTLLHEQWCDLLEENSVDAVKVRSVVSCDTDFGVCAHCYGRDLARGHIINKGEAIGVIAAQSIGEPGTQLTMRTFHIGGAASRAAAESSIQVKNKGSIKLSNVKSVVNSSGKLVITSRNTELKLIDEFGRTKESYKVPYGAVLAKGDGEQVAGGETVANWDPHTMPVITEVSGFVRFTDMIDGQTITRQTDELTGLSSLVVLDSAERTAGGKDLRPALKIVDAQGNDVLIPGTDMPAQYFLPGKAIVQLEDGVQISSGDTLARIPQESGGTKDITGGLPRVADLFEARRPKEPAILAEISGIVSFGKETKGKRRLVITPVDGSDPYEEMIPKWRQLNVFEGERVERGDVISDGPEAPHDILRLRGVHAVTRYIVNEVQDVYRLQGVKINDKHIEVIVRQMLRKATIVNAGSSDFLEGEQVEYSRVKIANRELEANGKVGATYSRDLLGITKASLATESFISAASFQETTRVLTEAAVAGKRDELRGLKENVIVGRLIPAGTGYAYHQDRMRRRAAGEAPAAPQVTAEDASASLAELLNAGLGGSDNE
# Sequence of E. coli RNA polymerase (P0A7Z4 whole entry partner): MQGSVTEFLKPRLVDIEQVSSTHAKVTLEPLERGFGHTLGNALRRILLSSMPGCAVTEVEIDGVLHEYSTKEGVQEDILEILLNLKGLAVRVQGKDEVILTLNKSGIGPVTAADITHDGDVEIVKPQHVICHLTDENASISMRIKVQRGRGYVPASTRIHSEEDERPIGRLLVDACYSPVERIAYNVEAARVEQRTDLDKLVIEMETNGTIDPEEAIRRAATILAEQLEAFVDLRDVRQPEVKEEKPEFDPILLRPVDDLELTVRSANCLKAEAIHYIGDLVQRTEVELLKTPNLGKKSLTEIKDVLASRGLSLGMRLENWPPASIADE
# Sequence of E. coli RNA polymerase (P0A800 whole entry partner): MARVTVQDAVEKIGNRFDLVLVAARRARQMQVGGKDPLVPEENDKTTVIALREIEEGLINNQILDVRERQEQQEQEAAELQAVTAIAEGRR
# Sequence of DNA gyrase (P0AES4 whole entry, one chain of several): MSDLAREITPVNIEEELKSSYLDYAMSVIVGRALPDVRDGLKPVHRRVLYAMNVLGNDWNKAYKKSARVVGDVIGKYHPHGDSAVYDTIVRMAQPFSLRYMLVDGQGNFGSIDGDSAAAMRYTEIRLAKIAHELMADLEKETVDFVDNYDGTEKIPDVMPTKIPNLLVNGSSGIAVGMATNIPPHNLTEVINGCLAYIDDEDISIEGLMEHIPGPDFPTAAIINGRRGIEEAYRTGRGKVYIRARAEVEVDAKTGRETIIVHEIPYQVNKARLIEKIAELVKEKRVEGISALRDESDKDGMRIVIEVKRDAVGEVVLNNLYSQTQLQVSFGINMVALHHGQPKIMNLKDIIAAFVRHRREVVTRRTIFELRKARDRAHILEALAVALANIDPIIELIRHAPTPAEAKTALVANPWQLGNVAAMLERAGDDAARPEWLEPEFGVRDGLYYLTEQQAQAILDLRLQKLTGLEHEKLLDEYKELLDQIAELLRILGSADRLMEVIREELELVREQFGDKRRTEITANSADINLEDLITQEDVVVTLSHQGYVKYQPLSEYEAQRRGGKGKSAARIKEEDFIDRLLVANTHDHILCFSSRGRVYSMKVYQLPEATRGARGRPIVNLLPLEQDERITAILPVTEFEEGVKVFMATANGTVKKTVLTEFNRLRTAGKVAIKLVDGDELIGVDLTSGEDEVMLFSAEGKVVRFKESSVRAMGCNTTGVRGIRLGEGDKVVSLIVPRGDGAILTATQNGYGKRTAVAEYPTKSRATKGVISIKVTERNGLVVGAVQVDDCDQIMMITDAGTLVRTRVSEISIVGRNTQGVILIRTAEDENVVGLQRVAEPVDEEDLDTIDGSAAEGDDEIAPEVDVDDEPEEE
# Sequence of Mtb serine/threonine kinase PknB (P9WI81 whole entry): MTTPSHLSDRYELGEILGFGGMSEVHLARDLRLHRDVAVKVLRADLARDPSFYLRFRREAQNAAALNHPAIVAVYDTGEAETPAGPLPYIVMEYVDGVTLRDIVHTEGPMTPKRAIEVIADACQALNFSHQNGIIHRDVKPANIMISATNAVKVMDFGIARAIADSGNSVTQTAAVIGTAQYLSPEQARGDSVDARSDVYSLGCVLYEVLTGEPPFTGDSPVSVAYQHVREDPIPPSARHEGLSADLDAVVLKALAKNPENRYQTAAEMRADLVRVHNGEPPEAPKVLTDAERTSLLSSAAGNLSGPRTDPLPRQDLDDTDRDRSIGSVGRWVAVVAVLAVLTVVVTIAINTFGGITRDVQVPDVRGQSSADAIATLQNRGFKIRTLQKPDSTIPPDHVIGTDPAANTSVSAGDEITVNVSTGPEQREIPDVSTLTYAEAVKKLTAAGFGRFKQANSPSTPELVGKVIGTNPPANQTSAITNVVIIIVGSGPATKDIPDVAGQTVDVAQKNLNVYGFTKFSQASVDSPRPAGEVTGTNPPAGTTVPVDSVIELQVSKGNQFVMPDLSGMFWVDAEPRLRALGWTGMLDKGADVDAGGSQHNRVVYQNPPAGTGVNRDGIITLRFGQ
structure (smiles),measurement,setting,value
"CC[C@@H](CO)NCCN[C@@H](CC)CO [Ethambutol (EMB), Ethambutol]",MIC,[1],> 100 µg/mL
same,IC50,[2],> 400 µg/mL
same,MIC,[3]; read-out: MIC μg/mL (MABA),0.78 µg/mL
"COC1C(C(OC2OC(C(=O)NC3CCCCNC3=O)=CC(O)C2O)C(N)=O)OC(n2ccc(=O)[nH]c2=O)C1OC (stereo not drawn) [UT-01320 (3), 6-{Carbamoyl-[5-(2,4-dioxo-3,4-dihydro-2H-pyrimidin-1-yl)-3,4-dimethoxy-tetrahydro-furan-2-yl]-methoxy}-4,5-dihydroxy-5,6-dihydro-4H-pyran-2-carboxylic acid (2-oxo-azepan-3-yl)-amide]",MIC,[1],2.58 µg/mL
same,inhibition of Mtb serine/threonine kinase PknB,[4],did not inhibit
same,IC50,[5],> 400 µg/mL
same,time to kill Mtb completely (100%),[6],≤ 5 days
same,time to kill 50% of Mtb,[6],≤ 3 days
same,time to kill 100% of Mtb,[6]; 4× MIC: UT-01320 6.0 μg/mL,≤ 3 days
same,inhibition of menaquinone biosynthesis,[7],did not inhibit
same,MIC,[8],>200 µg/mL
same,IC50,[2],> 400 µg/mL
same,IC50,[9],100 to 150 nM
same,MIC,[10],> 200 µg/mL
same,IC50,[11],100 to 150 nM
same,MIC,[3],1.5 µg/mL
same,inhibition of DNA gyrase,[12],did not inhibit
same,MIC,[13],> 200 µg/mL
same,IC50,[14],100 to 150 nM
same,inhibition of Mtb serine/threonine kinase PKnA,[15],did not inhibit
same,IC50,[16],> 100000 nM
same,MurX enzyme inhibitory activity,[16],did not interfere with MurX
same,MurX enzyme inhibitory activity,[16]; listed as 3,did not exhibit MurX enzyme inhibitory activity even at high concentrations
same,MIC,[17],> 200 µg/mL
same,IC50,[18],100 to 150 nM
same,inhibition of electron transport systems,[19],did not inhibit
"COC1C(O)C(n2ccc(=O)[nH]c2=O)OC1C(OC1OC(C(=O)NC2CCCCNC2=O)=CC(O)C1O)C(N)=O (stereo not drawn) [Capuramycin (1), 6-{Carbamoyl-[5-(2,4-dioxo-3,4-dihydro-2H-pyrimidin-1-yl)-4-hydroxy-3-methoxy-tetrahydro-furan-2-yl]-methoxy}-4,5-dihydroxy-5,6-dihydro-4H-pyran-2-carboxylic acid (2-oxo-azepan-3-yl)-amide]",MIC,[1],> 100 µg/mL
same,time to kill Mtb completely (100%),[6],2 days
same,log10 CFU/mL reduction,"[6]; in 1 day, 24.0 μg/mL (2× MIC)",≥ 3.0 log10 CFU/mL
same,IC50,[2],> 400 µg/mL
same,IC50,[16],127 nM
"COC1C(O)C(n2ccc(=O)[nH]c2=O)OC1C(OC1OC(C(=O)Nc2ccc(F)c(F)c2)=CC(O)C1O)C(N)=O (stereo not drawn) [SQ 641 (2), 6-{Carbamoyl-[5-(2,4-dioxo-3,4-dihydro-2H-pyrimidin-1-yl)-4-hydroxy-3-methoxy-tetrahydro-furan-2-yl]-methoxy}-4,5-dihydroxy-5,6-dihydro-4H-pyran-2-carboxylic acid (3,4-difluoro-phenyl)-amide]",MIC,[1],> 100 µg/mL
same,IC50,[2],> 400 µg/mL
same,MIC (μg/mL) CA and CB (concentration in combination),[20]; pair SQ 641 0.10 + UT-01320 0.08,0.10 µg/mL
same,MIC (μg/mL) CA and CB (concentration in combination),[20]; pair SQ 641 0.10 + UT-01320 0.16,0.10 µg/mL
same,MIC (μg/mL) CA and CB (concentration in combination),[20]; pair SQ 641 0.10 + UT-01320 0.32,0.10 µg/mL
same,MIC (μg/mL) CA and CB (concentration in combination),[20]; pair SQ 641 0.10 + UT-01320 0.645,0.10 µg/mL
same,MIC (μg/mL) CA and CB (concentration in combination),[20]; pair SQ 641 0.10 + UT-01320 1.29,0.10 µg/mL
same,IC50,[16],98 nM
"CO[C@H]1/C=C/O[C@@]2(C)Oc3c(C)c(O)c4c(O)c(c(/C=N/N5CCN(C)CC5)c(O)c4c3C2=O)NC(=O)/C(C)=C\C=C\[C@H](C)[C@H](O)[C@@H](C)[C@@H](O)[C@@H](C)[C@H](OC(C)=O)[C@@H]1C [Rifampicin (RFP), Rifampicin]",time to kill 50% of Mtb,[6],over 7 days
same,IC50,[2],> 400 µg/mL
same,IC50,[11],120 nM
same,MIC,[3],0.2 µg/mL
same,MIC,[3]; read-out: MIC μg/mL (MABA),0.2 µg/mL
"NNC(=O)c1ccncc1 [Isoniazid (INH), Isoniazid]",MIC,[1],> 100 µg/mL
same,IC50,[2],> 400 µg/mL
same,MIC,[3],0.04 to 0.1 µg/mL
same,MIC,[3]; read-out: MIC μg/mL (MABA),0.04 to 0.1 µg/mL
